Bioassay records as filed in PubChem BioAssay.
Hits are enriched below; roughly 3% of the tested compounds scored in any of these assays.
XiGFP reactiv – activators of inactive X chromosome reactivation, primary screen, imaging, XiGFP fibroblasts, GFP high-content imaging, set 2; AID 743238, 2013; XiGFP mouse fibroblasts, % GFP-positive cells imaging, 3 d; cells co-treated with 5-aza-dC sensitizer; scaled so ellipticine positive control = 100%; 360,000 compounds, 0.055% hits; activation, % at 7.58 µM;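 active means mean normalized replicate activation at least 10% and every replicate at or above 10%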;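 further: 0% = median of on-plate neutral control wells and 100% = ellipticine 6 µM median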
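Assay system: SV40-immortalized XiGFP fibroblast cells, line 68-5-11; buffer or medium: DMEM plus 5-aza-dC sensitizer; compound: one concentration, pinned; timing: compounds 3 days, fix/stain 15 min at room temperature; benchmarks: positive control ellipticine, 6 µM final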
MITF TRPM1 HTS – activators of MITF-driven TRPM1 promoter reporter, primary screen, cell-based, SK-MEL-5, luciferase, single point; activation, % at 12.5 µM; 300,000 compounds, 0.75% hits; AID 588334, 2011; SK-MEL-5 TRPM1-promoter luciferase, 24 h; % of positive control, neutral wells = 0;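 active means mean activation of at least 80% with every replicate also reaching 80%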;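 further: 0% = neutral control wells and 100% = parthenolide positive control wells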
Wnt bcat act – Wnt/beta-catenin pathway activators, primary screen, cell-based, plate reader, single point; Wnt/beta-catenin reporter cell assay, activator; activation, % at 9.35 µM; 300,000 compounds, 1.2% hits; in the data active means activation above about 30%, passing the limit was not always enough;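 further: 0% = neutral control wells and 100% = positive control wells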
CASP6 VEID inh – human caspase-6 inhibitors, primary screen, biochemical, VEID-R110 fluorescence, single point, set 2 | 350,000 compounds, 0.53% hits | inhibition, % at 12.5 µM | P55212 | AID 686996, 2013 | purified caspase-6, Z-VEID-R110 cleavage fluorescence;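 active means mean inhibition across replicates at least about 35%, with every replicate also reaching that limit, limit read from the data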;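 further: 0% = median of neutral control wells and 100% = no fluorescence left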
Target sequence (P55212 24-179 limits assumed): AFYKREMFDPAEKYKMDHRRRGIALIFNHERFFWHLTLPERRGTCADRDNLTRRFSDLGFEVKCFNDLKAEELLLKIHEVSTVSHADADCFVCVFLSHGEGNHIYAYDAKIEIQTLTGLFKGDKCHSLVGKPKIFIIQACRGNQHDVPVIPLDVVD
Target sequence (P55212 194-293 limits assumed): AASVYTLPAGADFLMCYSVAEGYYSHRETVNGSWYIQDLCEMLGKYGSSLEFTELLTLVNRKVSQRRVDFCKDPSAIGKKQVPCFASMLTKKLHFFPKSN
NSD2 HMT inh – NSD2 histone methyltransferase inhibitors, primary screen, biochemical, AlphaScreen, single concentration, set 2. NSD2 peptide methylation, 120 min. Histone-lysine N-methyltransferase NSD2 (Homo sapiens), O96028. 310,000 compounds, 0.54% hits. inhibition, % at 12.5 µM. AID 743445, 2014; in the data active means inhibition above about 50%
esBAF inh – Bmi1 luciferase reporter increase in mESCs, primary screen, esBAF inhibitor project, mouse ES cells, Bmi1 luciferase knock-in, single point; 24 h; 100% = twice the neutral-well signal; reporter increase, % at 12.5 µM; 350,000 compounds, 2% hits; AID 602393, 2012; in the data active means activation above about 40%;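 further: 0% = median of the plate's neutral control wells and 100% = double that signal; a rise in the Bmi1 reporter signal indicates esBAF inhibition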
Active calls of the source: *; ? = inconclusive; · = no result given.

SMILES | XiGFP reactiv | MITF TRPM1 HTS | Wnt bcat act | CASP6 VEID inh | NSD2 HMT inh | esBAF inh
CCN(CC)c1ccc2cc(-c3nnc(-c4ccncc4)o3)c(=O)oc2c1 | · | 72 | · | · | -6 | 44*
COc1cccc(/C=N/Nc2ccc([N+](=O)[O-])cc2)c1O | 0 | 104* | 40* | -2 | -1 | 31
COc1ccc(CN2CC3(CCN(C(=O)C4CCOCC4)CC3)c3c(n(C)c4cc(OC)ccc34)[C@@H]2CO)cc1 | 0 | · | · | -3 | · | ·
COc1ccc(C(=O)NN/C(=N/S(=O)(=O)c2ccc(C)cc2)c2ccccc2)cc1 | 0 | 129* | 43* | -1 | 2 | ·
O=C(NNC(=O)C12CC3CC(CC(C3)C1)C2)c1cccc(O)c1 | 0 | -6 | 0 | 2 | 3 | 14
CO[C@@H]1CN(C)C(=O)c2ccc(NC(=O)c3nc4ccccc4s3)cc2OC[C@@H](C)N(Cc2ccncc2)C[C@H]1C | -1 | · | · | -1 | · | ?
Cc1ccc(C)c(OCCC(=O)N2CCN(S(=O)(=O)c3cc(F)ccc3F)CC2)c1 | 0 | 13 | 0 | 45* | -5 | -2
COc1cccc(CNC(=O)CCn2ccc3cc(S(=O)(=O)N4CCCC4)ccc32)c1 | 0 | -6 | 0 | 70* | -1 | -3
O=C(Nc1ccc(F)cc1)/C(Cl)=C/c1ccccc1 | 0 | 84* | 18 | -4 | 2 | 48*
CCCn1nnc(NC(=O)c2ccc(-c3ccccc3)cc2)n1 | · | 92* | 29 | 1 | -2 | 41*
CCCNC(=O)[C@H]1[C@H](CO)[C@H]2Cn3c(ccc(-c4ccccc4F)c3=O)[C@@H]1N2CC1CC1 | 0 | · | · | 1 | · | 5
C[C@@H]1CN([C@@H](C)CO)S(=O)(=O)c2ccc(C3=CCCC3)cc2O[C@H]1CN(C)C(=O)Cc1ccncc1 | 0 | · | · | 0 | · | 0
N#Cc1ccccc1OCC(=O)NC1CCCCCC1 | 0 | · | 1 | 0 | -1 | 46*
COc1cc(C)ccc1OCc1cc(C(=O)N2CCCCCCC2)no1 | 0 | 63 | 20 | -3 | -2 | 55*
CCN(CC)c1ccc(NC(=O)C2CC3CCC2C3)cc1 (stereo not drawn) | · | 58 | · | · | 22 | 48*
COc1ccc(/C=C2\CCC(C3CCCC3)C2=O)c(OC)c1OC (stereo not drawn) | 0 | · | 13 | 2 | 6 | 31
C[C@H]1CN(C)C(=O)c2cccc(N)c2O[C@@H]1CN(C)C(=O)OC(C)(C)C | 0 | · | · | · | · | ·
CC(C)(C)NC(=S)NNC(=O)c1ccc2ncccc2c1 | 0 | 73 | 11 | -1 | -2 | 57*
CC(=O)Nc1cccc(NC(=O)CCCC(=O)O)c1 | · | 3 | 40* | · | 29 | -1
O=C(O)Cc1ccc(C(=O)CSc2ccccc2)s1 | 0 | 2 | 3 | 49* | 23 | 23
CSc1ccccc1OCc1cc(C(=O)NCCc2ccco2)no1 | 0 | 53 | 6 | 6 | -1 | 65*
C=CCN1C(=O)[C@]2(O[C@H](CCn3cc(CCO)nn3)[C@@H]([Si](C)(C)c3ccc(OC)cc3)[C@@H]2C)c2cc(N3C(=O)c4cccc5cccc3c45)ccc21 | · | · | · | 0 | · | ·
CN1[C@@H]2c3ccc(C4=CCCC4)c(=O)n3C[C@@H]2[C@@H](CO)[C@@H]1C(=O)NCc1ccccc1F | 0 | · | · | -3 | · | 2
Clc1ccc(SCc2cn3ccsc3n2)cc1 | · | 80 | 52* | · | 1 | ·
COCCNC(=O)C[C@H]1C[C@H]2c3cc(NC(=O)C4CCC4)ccc3O[C@H]2[C@H](CO)O1 | 0 | · | · | 3 | · | 5
COc1ccc2cc3cc(C(=O)NCCC(C)C)oc3nc2c1 | 0 | 32 | 7 | -3 | -1 | 9
O=C(OCC(=O)c1ccccc1Br)c1ccncc1 | 0 | -12 | 0 | 8 | · | -11
C[C@H]1CN([C@@H](C)CO)C(=O)c2c(c3ccccc3n2C)-c2ccccc2CO[C@@H]1CN(C)C(=O)C1CC1 | 0 | · | · | -1 | · | -5
